We go through eleven compounds from ChEMBL document CHEMBL1152431, “p-Guanidinoethyl calixarene and parent phenol derivatives exhibiting antibacterial activities. Synthesis and biological evaluation” (Bioorg Med Chem, 2009).

By IC50 is commonly meant the concentration that gives 50% inhibition. Low readings indicate higher potency, high ones lower potency. A word on the MIC: it is the smallest concentration in the dilution series that meets the test's criterion for growth inhibition. Read a high MIC as a need for much substance.

The source made the active and inactive calls.

The nature of experiment [1]: Selectivity index, ratio of IC50 for human MRC5 cells after 24 hrs to MIC for Enterococcus faecalis ATCC 29212. The format is functional. In a few lines:
(§1)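 SI computed as the MRC-5 IC50 after 24 h of drug exposure divided by the broth microdilution MIC for the named reference strain.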

Experiment [2] concerns MRC5. Nature of the experiment: Cytotoxicity against human MRC5 cells after 48 hrs. The experiment is classed as cell-based. The following applies: MRC5, 48 h. In a few lines:
(§2)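 MRC-5 human embryonic lung fibroblasts were grown in MEM with 10% heat-inactivated FBS and no antibiotics at 37 °C, 5% CO2, and seeded at 10^4 cells/well. After 48 h, drugs were applied at 256 to 1 µg/mL for 24, 48 or 168 h. Viability was read by MTT, or by LDH release for some compounds, as percent of untreated control. IC50 was given as a range; 8 wells per dose, 3 independent experiments.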

Experiment [3] can be described thus: Selectivity index, ratio of IC50 for human MRC5 cells after 24 hrs to MIC for Staphylococcus aureus ATCC 25923. The format is functional. In a few lines: as §1
Experiment [4] concerns MRC5. Kind of experiment: Cytotoxicity against human MRC5 cells after 24 hrs. The experiment is classed as cell-based. The settings on record: MRC5, 24 h. In a few lines: as §2
Experiment [5] concerns Escherichia coli. Nature of the experiment: Antibacterial activity against Escherichia coli ATCC 25922 after 18 to 24 hrs by broth microdilution method. The format is functional. A digest of the protocol: (§3)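 CLSI broth microdilution in Mueller-Hinton broth, with a final inoculum of 1 × 10^5 CFU/mL in U-bottom microplates. Isolate purity was checked at each test by colony morphology and Gram stain. Drug dilutions were added and plates incubated 18–24 h at 35 °C. Growth was read as absorbance at 540 nm to give the MIC.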
For orientation: Dilution methods test growth across graded concentrations, often in twofold steps.

The test system of experiment [6] is Pseudomonas aeruginosa. Nature of the experiment: Antibacterial activity against Pseudomonas aeruginosa ATCC 27853 after 18 to 24 hrs by broth microdilution method. The experiment is classed as functional. In a few lines:
as §3

Experiment [7] in a line: Selectivity index, ratio of IC50 for human MRC5 cells after 24 hrs to MIC for Staphylococcus aureus ATCC 29213. The experiment is classed as functional. A digest of the protocol: as §1
The nature of experiment [8]: Selectivity index, ratio of IC50 for human MRC5 cells after 24 hrs to MIC for Pseudomonas aeruginosa ATCC 27853. The format is functional. A digest of the protocol: as §1
Experiment [9] deals with MRC5. Nature of the experiment: Cytotoxicity against human MRC5 cells after 168 hrs. The experiment is classed as cell-based. The following applies: MRC5, 168 h. A digest of the protocol:
as §2

In experiment [10] the test system is Staphylococcus aureus. Kind of experiment: Antibacterial activity against Staphylococcus aureus ATCC 25923 after 18 to 24 hrs by broth microdilution method. The format is functional. A digest of the protocol:
as §3

The nature of experiment [11]: Selectivity index, ratio of IC50 for human MRC5 cells after 24 hrs to MIC for Escherichia coli ATCC 25922. The experiment is classed as functional. A digest of the protocol: as §1
In experiment [12] the test system is Staphylococcus aureus. Nature of the experiment: Antibacterial activity against Staphylococcus aureus ATCC 29213 after 18 to 24 hrs by broth microdilution method. The experiment is classed as functional. A digest of the protocol:
as §3

Experiment [13] deals with Enterococcus faecalis. Nature of the experiment: Antibacterial activity against Enterococcus faecalis ATCC 29212 after 18 to 24 hrs by broth microdilution method. The experiment is classed as functional. A digest of the protocol:
as §3

Experiment [14] relates to Staphylococcus aureus. Nature of the experiment: Antibacterial activity against Staphylococcus aureus ATCC 29213 upto 256 ug/mL after 18 to 24 hrs by broth microdilution method. The experiment is classed as functional, organism-based. In a few lines: as §3
In experiment [15] the test system is Enterococcus faecalis. Nature of the experiment: Antibacterial activity against Enterococcus faecalis ATCC 29212 upto 256 ug/mL after 18 to 24 hrs by broth microdilution method. The format is functional, organism-based. A digest of the protocol: as §3
The subject of experiment [16] is Staphylococcus aureus. Nature of the experiment: Antibacterial activity against Staphylococcus aureus ATCC 25923 upto 256 ug/mL after 18 to 24 hrs by broth microdilution method. The experiment is classed as functional, organism-based. A digest of the protocol: as §3
The subject of experiment [17] is Escherichia coli. Kind of experiment: Antibacterial activity against Escherichia coli ATCC 25922 upto 256 ug/mL after 18 to 24 hrs by broth microdilution method. The experiment is classed as functional, organism-based. A digest of the protocol: as §3
For experiment [18], the system named is Pseudomonas aeruginosa. Kind of experiment: Antibacterial activity against Pseudomonas aeruginosa ATCC 27853 upto 256 ug/mL after 18 to 24 hrs by broth microdilution method. The format is functional, organism-based. In a few lines: as §3

In the case of `N=C(N)c1ccc(OCCCCCCOc2ccc(C(=N)N)cc2)cc1.O=C(O)C(F)(F)F`, the “Selectivity Index” value in experiment [1] came out at 16; in experiment [3] it was 8; in experiment [7], 32; in [8], 1; in [11] it was 4. The IC50 in experiment [2] was 16 µg/mL; in [4], 32 µg/mL; in experiment [9], 4 µg/mL. Moreover, the MIC in [5] is 8 µg/mL; in experiment [6], 32 µg/mL; in experiment [10], 4 µg/mL; in experiment [12] it was < 1 µg/mL; in [13], 2 µg/mL.

On to `N=C(N)NCCCCCCCCCCNC(=N)N.O=C(O)C(F)(F)F` [SYNTHALIN A], for which the “Selectivity Index” value came out at 0.5 in [1]; 2 in [3]; 8 in experiment [7]; 1 in [8]; 2 in [11]. In addition, the figures for the IC50 in experiment [2], in experiment [4] and in experiment [9] were 8 µg/mL, 128 µg/mL and < 1 µg/mL, respectively. The minimum inhibitory concentration (MIC) in experiment [5] is 64 µg/mL; in [6] it was 128 µg/mL; in experiment [10], 64 µg/mL; in experiment [12] it was 16 µg/mL; in [13], 256 µg/mL.

As to `O=C([O-])C(F)(F)F.[Na+]`, the outcome in experiment [14], in experiment [15], in experiment [16], in [17] and in [18] was inactive.

As for `Cc1ccc(-c2ccc(COc3ccc(CCNC(=N)N)cc3)cn2)nc1.O=C(O)C(F)(F)F`, the “Selectivity Index” value in experiment [1] is on record as >2; in experiment [3], >16; in experiment [7], >32; in [8], >1; in experiment [11], >16. In addition, the half-inhibitory concentration (IC50) in experiment [2] and in experiment [4] was > 128 µg/mL each time. For the same compound, the minimum inhibitory concentration (MIC) came out at 8 µg/mL in experiment [5]; 128 µg/mL in [6]; 8 µg/mL in experiment [10]; 4 µg/mL in [12]; 64 µg/mL in [13].

With `Cc1csc(-c2nc(COc3ccc(CCNC(=N)N)cc3)cs2)n1.O=C(O)C(F)(F)F`, the “Selectivity Index” value is given as 1 in [1]; 4 in experiment [3]; 8 in experiment [7]; 0.5 in experiment [8]; 1 in experiment [11]. Further, the IC50 in experiment [2] stood at 32 µg/mL; in experiment [4], 64 µg/mL; in experiment [9], 8 µg/mL. Moreover, the MIC is 64 µg/mL in experiment [5]; 128 µg/mL in experiment [6]; 16 µg/mL in experiment [10]; 8 µg/mL in [12]; 64 µg/mL in experiment [13].

Turning to `Cc1ccc(-c2ccc(COc3c4cc(CCNC(=N)N)cc3Cc3cc(CCNC(=N)N)cc(c3O)Cc3cc(CCNC(=N)N)cc(c3OCc3ccc(-c5ccc(C)cn5)nc3)Cc3cc(CCNC(=N)N)cc(c3O)C4)cn2)nc1.O=C(O)C(F)(F)F`, the “Selectivity Index” value in experiment [1] is >16; in experiment [3], >16; in [7], >16; in experiment [8], >4; in experiment [11] it was >4. Also, the half-inhibitory concentration (IC50) in [2] and in [4] was > 128 µg/mL in each case. Further, the MIC came out at 32 µg/mL in experiment [5]; 32 µg/mL in experiment [6]; 8 µg/mL in experiment [10]; 8 µg/mL in experiment [12]; 8 µg/mL in [13].

`Cc1cccc(-c2cccc(COc3c4cc(CCNC(=N)N)cc3Cc3cc(CCNC(=N)N)cc(c3O)Cc3cc(CCNC(=N)N)cc(c3OCc3cccc(-c5cccc(C)n5)n3)Cc3cc(CCNC(=N)N)cc(c3O)C4)n2)n1.O=C(O)C(F)(F)F`: the “Selectivity Index” value in experiment [1], in [3], in experiment [7], in [8] and in [11] was 1 each time. In addition, the half-maximal inhibitory concentration (IC50) in [2], in experiment [4] and in experiment [9] was 16 µg/mL throughout. For the same compound, the minimal inhibitory concentration (MIC) in [5], in [6], in [10], in experiment [12] and in experiment [13] was 16 µg/mL throughout.

For `Cc1csc(-c2nc(COc3c4cc(CCNC(=N)N)cc3Cc3cc(CCNC(=N)N)cc(c3O)Cc3cc(CCNC(=N)N)cc(c3OCc3csc(-c5nc(C)cs5)n3)Cc3cc(CCNC(=N)N)cc(c3O)C4)cs2)n1.O=C(O)C(F)(F)F`, the “Selectivity Index” value in experiment [1] was 2; in experiment [3], 2; in [7], 1; in experiment [8], 1; in experiment [11] it was 1. Also, the IC50 in experiment [2], in [4] and in experiment [9] was 16 µg/mL each time. The MIC was 16 µg/mL in [5]; 16 µg/mL in experiment [6]; 8 µg/mL in experiment [10]; 16 µg/mL in experiment [12]; 8 µg/mL in experiment [13].

With `N=C(N)NCCc1ccc(O)cc1.O=C(O)C(F)(F)F`, the half-inhibitory concentration (IC50) in experiment [2] is > 256 µg/mL; in [4] it was > 256 µg/mL; in experiment [9], 32 µg/mL. Besides, the “Selectivity Index” value in [3], in [7] and in [11] was >0.5 throughout. Further, the minimal inhibitory concentration (MIC) is 512 µg/mL in [5]; > 512 µg/mL in experiment [6]; 512 µg/mL in experiment [10]; 512 µg/mL in [12]; > 512 µg/mL in experiment [13].

For the compound `Cc1cccc(-c2cccc(COc3ccc(CCNC(=N)N)cc3)n2)n1.O=C(O)C(F)(F)F`, the “Selectivity Index” value in [1] was 0.5; in experiment [3] it was 2; in [7] it was 4; in experiment [8] it was 0.25; in experiment [11], 0.25. The half-maximal inhibitory concentration (IC50) in [2] came out at 16 µg/mL; in experiment [4], 32 µg/mL; in experiment [9], 2 µg/mL. Moreover, the MIC in [5] turned out to be 128 µg/mL; in [6], 128 µg/mL; in [10], 16 µg/mL; in experiment [12], 8 µg/mL; in experiment [13] it was 64 µg/mL.

`N=C(N)NCCc1cc2c(O)c(c1)Cc1cc(CCNC(=N)N)cc(c1O)Cc1cc(CCNC(=N)N)cc(c1O)Cc1cc(CCNC(=N)N)cc(c1O)C2.O=C(O)C(F)(F)F`: the “Selectivity Index” value in [1] is on record as >8; in [3] it was >32; in experiment [7], >32; in [8], >8; in [11] it was >64. Besides, the concentration for half-maximal inhibition (IC50) in experiment [2] was > 256 µg/mL; in [4] it was > 256 µg/mL; in experiment [9] it was 128 µg/mL. Further, the minimal inhibitory concentration (MIC) in experiment [5] is 4 µg/mL; in [6], 32 µg/mL; in experiment [10], 8 µg/mL; in experiment [12], 8 µg/mL; in experiment [13], 32 µg/mL.
